A selection: hits, their analogues and other compounds. The true share with any hit is near 4%.
Ecoli rRNA inh – inhibitors of bacterial rRNA selective over humanized ribosomes. GFP signal change (wild-type ribosome), % (concentration not given with the values). 1.6% of 350,000 active. E. coli WT GFP vs humanized-ribosome RFP mutants, fluorescence, 24 h; hits give low values; DMSO median 0, no signal -100. AID 720706;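 active = significant combined selectivity score with lowered wild-type GFP, culture density cut under 30%, mutant RFP and density less affected; inactive = any of these conditions unmet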
E-selectin induc – induces E-selectin expression in human endothelial cells. P16581. HUVEC E-selectin immunofluorescence imaging; normalized: neutral wells 0, TNF-alpha wells 100. activation, % at 7.58 µM. 0.37% of 260,000 active. AID 686992;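 active = mean E-selectin-positive cell signal at least 10% of the positive control, reached in at least 60% of replicates, without over 20% cell loss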
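Read-out basis: % PE-positive cells; Test system: HUVEC primary endothelial cells; Technique: immunofluorescence imaging; Dosing: single-point compound dose.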
FN deposit inh – fibronectin deposition inhibition | AID 743247 | AH1F fibroblasts, Alexa488-fibronectin deposition fluorescence, overnight | inhibition, % at 12.6 µM | 0.086% of 350,000 active;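 active = mean inhibition across replicates of 30% or more, regardless of how many single replicates reach that level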;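 note: positive control wells lacked labelled fibronectin entirely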
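Material: AH1F fibroblast monolayer depositing Alexa488-labelled fibronectin into matrix | Input: 10000 AH1F cells/well | Medium: DMEM plus 2% serum, read in PBS | Reagent: Alexa488-fibronectin, 24 nM final in well | Compound dosing: One dose per compound, pinned | Schedule: 1 h adhesion, overnight exposure | Measured by: Fluorescence at 485 nm excitation, 525 nm emission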
C2C12 statin – suppressors of simvastatin-induced myotoxicity in C2C12 myotubes; ATP luminescence, 48 h; scaled: DMSO 0, geranylgeraniol control 100; rescue of ATP level, % at 7.49 µM; 0.78% of 330,000 active; AID 602340;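 active = mean ATP rescue above about 67%, or every replicate alone reaching that limit, limit read from the data, passing the limit was not always enough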;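 note: myotubes were challenged with 10 µM simvastatin during compound exposure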
FGF22 binding – binders of recombinant human FGF22 by thermal shift. Q9HCT0. activity (Tm shift, normalised), % at 9.99 µM. AID 651658. 1.5% of 340,000 active. SYPRO orange fluorescence; percent of sucrose octasulfate shift, DMSO zero;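 active = mean Tm shift, scaled 0 neutral to 100 positive control, at about 1.3% or above, every replicate too, limit read from the data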
Target sequence (Q9HCT0 whole entry, looked up): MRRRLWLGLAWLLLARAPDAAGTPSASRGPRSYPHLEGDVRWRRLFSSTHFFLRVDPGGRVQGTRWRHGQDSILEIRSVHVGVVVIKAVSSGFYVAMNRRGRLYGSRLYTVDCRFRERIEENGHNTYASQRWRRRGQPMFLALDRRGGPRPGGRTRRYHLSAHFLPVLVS
SIRT5 block – inhibitors of human sirtuin-5 desuccinylase. Q9NXA8. Purified SirT5, succinyl-peptide AMC, trypsin-coupled fluorescence. inhibition, % at 15 µM. 1.1% of 330,000 active; in the data active = inhibition above about 15%
Target sequence (Q9NXA8 whole entry, looked up): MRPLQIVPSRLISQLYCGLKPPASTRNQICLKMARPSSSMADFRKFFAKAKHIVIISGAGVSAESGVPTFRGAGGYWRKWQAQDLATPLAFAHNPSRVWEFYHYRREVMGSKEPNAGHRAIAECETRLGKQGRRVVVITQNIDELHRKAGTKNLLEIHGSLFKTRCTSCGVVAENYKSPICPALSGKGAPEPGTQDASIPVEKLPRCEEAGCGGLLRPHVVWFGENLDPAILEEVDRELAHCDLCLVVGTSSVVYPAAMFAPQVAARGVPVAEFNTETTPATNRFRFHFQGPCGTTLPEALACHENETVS
* hit, by the source's call; / = not tested or not shown.

SMILES | Ecoli rRNA inh | E-selectin induc | FN deposit inh | C2C12 statin | FGF22 binding | SIRT5 block
N#Cc1c(-c2ccco2)ccn(Cc2cccc(F)c2)c1=O | -17* | 3 | -5 | -3 | 0 | -2
Cc1nc(S(=O)(=O)N2CCOCC2)c(C#N)c(C)c1Cl | / | / | / | -4 | / | /
O=C(CCN1CCCCC1)N[C@H]1CC[C@@H](CCn2cc(-c3ccc(F)cc3)nn2)O[C@H]1CO | 3 | 0 | / | 4 | 0 | 23*
CC(=O)N(C)C[C@@H]1Oc2ccccc2CC(=O)N(C)C[C@H]1C | 1 | / | 5 | / | / | /
C[C@@H]1CN([C@@H](C)CO)C(=O)c2cccc(NC(=O)Nc3ccccc3)c2O[C@H]1CN(C)Cc1ccc(C(=O)Nc2ccccc2N)cc1 | 0 | 2 | / | 69* | 0 | 5
CCN(CC)C(=O)CSc1nc2c(c(-c3cccnc3)c1C#N)CCCC2 | -26 | 0 | 12 | / | 43* | 3
CCOC(=O)C1=NN(C(=O)Cc2ccccc2)C(O)(c2ccc(Cl)cc2)C1 (configuration not stated) | / | / | 7 | 139* | / | /
O=C(O)c1csc(N/N=C/c2ccc(Br)cc2)n1 | -28* | 6 | 6 | / | 31 | 0
C/C(=N\NC(=O)C1CC1(c1ccccc1)c1ccccc1)c1cccc([N+](=O)[O-])c1 (configuration not stated) | 9 | -1 | 2 | / | 0 | 15*
C[C@@H]1CN([C@@H](C)CO)C(=O)c2cc(NC(=O)CCN3CCOCC3)ccc2O[C@H]1CN(C)S(=O)(=O)c1ccc(F)cc1 | 0 | 0 | / | -38 | 0 | /
CCN(CC)S(=O)(=O)c1ccc(Cl)c(C(=O)NCc2ccco2)c1 | 8 | / | 1 | / | 0 | -8
O=C(N/N=C/c1ccncc1)c1cc2ccccc2cc1O | 1 | -1 | / | -8 | 0 | 9
C[C@H](CO)N1C[C@H](C)[C@@H](CN(C)Cc2ccc(C(=O)Nc3ccccc3N)cc2)Oc2ccc(NC(=O)Nc3ccc(C(F)(F)F)cc3)cc2C1=O | -3 | 4 | / | 82* | 0 | /
COc1ccc2cc3c(N)nn(C(=O)Cc4c[nH]c5ccccc45)c3nc2c1 | -33* | / | 13 | / | 0 | -3
CCCc1c(C)nc(N2CCN(c3ccc(F)cc3)CC2)[nH]c1=O | 11 | / | -1 | 16 | 0 | 21*
O=C(NC1CCCc2c1cnn2-c1ccc(F)cc1F)c1ccccc1N1CCOCC1 (configuration not stated) | -29* | 0 | 12 | -6 | / | 0
CCOC(=O)C1=C(C)NC(SCC(N)=O)=C(C#N)C1c1cccs1 (configuration not stated) | / | / | / | -10 | / | /
COc1ccccc1CCN1CCCC(CN(C)C(=O)c2ccc3nc[nH]c3c2)C1 (configuration not stated) | 5 | / | 4 | -1 | 0 | 1
C[C@@H]1CN([C@H](C)CO)C(=O)CCCn2cc(nn2)CO[C@@H]1CN(C)S(=O)(=O)c1ccc2c(c1)OCCCO2 | 1 | 0 | 6 | 5 | 1 | -2
CS(=O)(=O)N1CC2C(c3ccc(Br)cc3)C(C1)N2CC(F)(F)F (configuration not stated) | -4 | / | 0 | / | / | /
C[C@H](CO)N1C[C@H](C)[C@H](CN(C)CC2CC2)Oc2ccc(NS(=O)(=O)c3cn(C)cn3)cc2C1=O | 3 | -1 | / | -1 | 0 | 1
CCOC(=O)C1=C(N)OC2=C(C(=O)CC(C)(C)C2)C1c1ccc(CC)s1 (configuration not stated) | -3 | / | -6 | / | 0 | -1
Fc1ccc(N2CCN(Cc3cnc(N4CCOCC4)s3)CC2)cc1 | 12 | / | / | / | 43* | -3
O=C(NCCOc1ccccc1Cl)C(=O)NCCOc1ccccc1Cl | 8 | 0 | -6 | -2 | 43 | 0
COc1cccc(NC(=O)C2CCC(CNS(=O)(=O)c3cccc4cccnc34)CC2)c1 (configuration not stated) | -26* | 0 | -2 | 0 | 0 | -3
SMILES | Ecoli rRNA inh | E-selectin induc | FN deposit inh | C2C12 statin | FGF22 binding | SIRT5 block
Clc1ccc(-n2cc(-c3ccc(Br)cc3)[n+]3c2CCCCC3)cc1 | -46* | / | 3 | / | 0 | -3
CCS(=O)(=O)Nc1ccc2c(c1)C(=O)N(C)[C@@H]1CC[C@H](CC(=O)NC)O[C@@H]1CO2 | -1 | 0 | -9 | -10 | 0 | -3
Oc1ccc(Br)cc1CNc1ccccn1 | -16* | / | -3 | / | 0 | 1
CC(C)CC#Cc1cnc2c(c1)C(=O)N([C@H](C)CO)C[C@@H](C)[C@H](CN(C)C(=O)c1ccc3c(c1)OCO3)O2 | -2 | 74* | / | 25 | 0 | 2
CC(C)c1[nH]nc2c1C(c1ccco1)C(C#N)=C(N)O2 (configuration not stated) | 17 | / | -1 | / | 0 | -5
O=C(O)CC1S/C(=N/N=C/C2CC=CCC2)NC1=O (configuration not stated) | 33 | / | / | / | 0 | 112*
CCn1nc(C(=O)OCC(=O)N(CC(C)C)c2c(N)n(Cc3ccccc3)c(=O)[nH]c2=O)c2ccccc2c1=O | 7 | 0 | 2 | 1 | 9.2* | -1
O=C(Nc1ccc(N2CCOCC2)c(S(=O)(=O)Nc2ccccc2Cl)c1)c1ccccc1 | -16 | / | 2 | 2 | 0 | 1
COc1ccc(-c2ccccc2)cc1NC(=O)C1(C)CCN1C(=O)C(C)C (configuration not stated) | -23 | 0 | 8 | -2 | 0 | 22*
Cc1ccc(S(=O)(=O)N(C)C[C@@H]2Oc3ccc(NC(=O)Nc4cccc5ccccc45)cc3CC(=O)N([C@@H](C)CO)C[C@@H]2C)cc1 | 7 | 0 | / | -11 | 0 | -2
CNC[C@H]1Oc2ccc(NS(=O)(=O)c3ccc(OC)cc3)cc2CC(=O)N([C@@H](C)CO)C[C@H]1C | 8 | -2 | / | 35 | / | -2
Cc1ccc(NC(=O)c2ccc(Br)o2)cc1S(=O)(=O)N(C)C | -21* | 0 | -2 | -9 | 43* | 0
O=C(C[C@@H]1C[C@@H]2c3cc(NS(=O)(=O)c4ccccc4)ccc3O[C@@H]2[C@@H](CO)O1)NC1CCCC1 | -5 | 0 | -18 | -2 | 0 | -4
NS(=O)(=O)c1cccc(NC(=O)Nc2ccc(Cl)cc2)c1 | -31* | 0 | -3 | / | 0 | 0
COc1ccc(C(=O)NC(=S)Nc2ccc(CN3CCOCC3)cc2)cc1Cl | -7 | / | -11 | -8 | 0 | -1
CCCC#Cc1ccc2c(c1)[C@H]1[C@H](CCN1S(=O)(=O)c1ccc(C)cc1)[C@H](CO)N2C | -8 | 0 | -3 | -12 | 0 | 1
O=C(CC1Nc2ccccc2NC1=O)Nc1ccc2c(c1)OCO2 (configuration not stated) | 9 | / | 34* | -1 | 0 | 1
CCN(CC)C(=O)C1CCN(Cc2cn(C)nc2-c2ccc(Oc3ccccc3)cc2)CC1 | 1 | 1 | 3 | / | 0 | -4

Screens (PubChem BioAssay)
